Our source for the viability and Activity values is ChEMBL document CHEMBL4038311, “An Ursolic Acid Derived Small Molecule Triggers Cancer Cell Death through Hyperstimulation of Macropinocytosis” (J Med Chem, 2017).

Molecules are shown by their SMILES. Active and inactive are the calls of the source. No cut-off for these calls is given here.

Series [1] is described as follows: Cytotoxicity against mouse C2C12 cells assessed as cell viability at 20 uM after 24 to 48 hrs by CCK8 assay relative to control. The format is cell-based. Particulars: read-out: Activity. A digest of the protocol:
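C2C12 or HDF cells, seeded at 5000/well, given 20 µM or 0.1% DMSO for 24 h or 48 h. CCK-8 absorbance read at 450 nm, relative to DMSO control. Six parallel wells, at least three independent repeats.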

Series [2] relates to HeLa. As to the kind of experiment: Induction of autophagy in human HeLa cells assessed as cytosolic autophagosomes formation at 20 uM after 24 hrs by transmission electron microscopic analysis. The format is functional, cell-based. In outline:
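HeLa exposed to 20 µM for 24 h, then fixed, dehydrated and resin-embedded. Ultrathin sections on copper grids stained with uranyl acetate and lead citrate, then examined by TEM.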

The subject of series [3] is HeLa. Put plainly: Anticancer activity against human HeLa cells assessed as decrease in cell viability at 20 uM preincubated cells with Z-VAD-FMK for 1 hr followed by compound addition measured after 48 hrs by CCK8 assay. The format is functional, cell-based. In outline:
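HeLa cells pretreated 1 h with 50 µM z-VAD-FMK, then given the compound. Viability read after 48 h by CCK-8 (450 nm), with DMSO-treated wells as control.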

Another series concerns HepG2. Put plainly: Anticancer activity against human HepG2 cells assessed as vacuole formation at 20 uM after 24 hrs by phase contrast microscopic analysis. The class given is functional, cell-based.

Consider `C[C@H]1[C@H](C)CC[C@]2(C(=O)O)CC[C@]3(C)C(=CC[C@@H]4[C@@]5(C)Cc6cnn(-c7ccc(C#N)cc7)c6C(C)(C)[C@@H]5CC[C@]43C)[C@H]12`, for which the viability at 20 µM in series [1] was 13%. Besides, the outcome in the series on HeLa [2] was inactive. Also, the outcome with HeLa [3] and in the series with HepG2 was Active.
